An excerpt weighted towards active compounds, which were near 2.8% of everything screened.
CAL PDZ FP-1 – blocks peptide binding to human CAL PDZ domain; Q9HD26; purified CAL PDZ, TMR-peptide fluorescence polarization, 1 h; inhibition, % at 20 µM; 0.02% of 330,000 active;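 active = highest replicate inhibition of at least 40%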;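 also: plate controls were DMSO neutral control wells for no effect and unlabeled competitor peptide control wells for full effect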
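Test system: tagged CAL PDZ domain / Buffer or medium: sodium phosphate/NaCl buffer pH 7.4 with TCEP, IgG, Thesit / Reagent: TMR-labelled reporter peptide T*-PRC34 bound in PDZ groove / Compound dosing: single point, 20 µM / Schedule: 1 h incubation at room temperature before polarization reading / Technique: fluorescence polarization (mP) / Benchmarks: unlabelled peptide, DMSO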
SR-BI DiI-HDL act – activators of SR-BI mediated HDL lipid uptake | activation, % at 12.5 µM | CHO ldlA[mSR-BI] cells, DiI-HDL uptake fluorescence, 3 h; 100 = double the neutral-control signal | 0.096% of 320,000 active;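 active = mean replicate activation of at least 60% and every replicate at or above 60%; inconclusive = mean or all-replicate condition met, but not both; inactive = mean below 60% and not all replicates reaching 60%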;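 also: 0% = median plate neutral-control signal and 100% = twice that signal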
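Material: SR-BI-overexpressing, LDLR-lacking CHO cells | Dosing: Single compound concentration, delivered by pin transfer | Probe or stimulus: Labelled HDL, 10 µg/mL | Signal: Bottom-read cell fluorescence after medium removal, ex 550/em 595 nm | Schedule: 3 h, 37 °C | Evaluation: HDL uptake via cellular fluorescence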
dFosB act-1 – mouse delta FosB homodimer activation; 0.99% of 340,000 active; activation, % at 25 µM; purified delta FosB, TAMRA-CDK5 oligo fluorescence polarization; percent of positive-control signal above neutral wells; AID 493131; P13346;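 active = mean activation above about 17%, with every replicate also reaching it, limit read from the data, passing the limit was not always enough; inconclusive = only one of the two conditions met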
SR-BI HDL uptake – mouse SR-BI HDL lipid transfer inhibition | Q61009 | ldlA[mSR-BI] CHO cells, DiI-HDL uptake fluorescence, 3 h | inhibition, % at 12.5 µM | 0.96% of 320,000 active | AID 488896;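 active = mean replicate inhibition of at least 70% and a set share of replicates each scoring 70 or more; inconclusive = meets just one of the two criteria; inactive = fails both criteria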;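 also: 0% = median of neutral control wells and 100% = median of positive control wells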
Target sequence (Q61009 whole entry, looked up): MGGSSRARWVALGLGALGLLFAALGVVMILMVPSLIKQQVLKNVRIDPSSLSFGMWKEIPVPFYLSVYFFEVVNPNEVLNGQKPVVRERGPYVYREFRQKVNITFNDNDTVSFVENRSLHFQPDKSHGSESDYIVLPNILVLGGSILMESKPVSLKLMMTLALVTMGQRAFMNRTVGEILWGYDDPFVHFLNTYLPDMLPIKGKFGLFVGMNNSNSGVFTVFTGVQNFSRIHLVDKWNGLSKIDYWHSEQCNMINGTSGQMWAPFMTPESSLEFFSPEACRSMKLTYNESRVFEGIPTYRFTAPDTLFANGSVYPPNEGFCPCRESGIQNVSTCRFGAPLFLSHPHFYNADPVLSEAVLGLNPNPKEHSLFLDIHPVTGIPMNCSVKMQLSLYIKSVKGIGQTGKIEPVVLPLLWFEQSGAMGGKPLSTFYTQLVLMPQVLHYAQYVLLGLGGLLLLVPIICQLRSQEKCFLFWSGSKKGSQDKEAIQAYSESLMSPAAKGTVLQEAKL
CAL PDZ FP-2 – blocks peptide binding to the human CAL PDZ domain. 0.92% of 300,000 active. AID 602252. inhibition, % at 24.9 µM. purified CAL PDZ, TMR-peptide fluorescence polarization, 1 h;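 active = mean inhibition of at least 30% with at least half of replicates also reaching 30%; inconclusive = no clear call, values can overlap the other calls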;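 also: 0% = DMSO neutral control and 100% = excess unlabeled competitor peptide PRC23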
dFosB act-2 – delta FosB (mouse) homodimer activation. shares compounds with dFosB act-1. purified delta FosB, TAMRA-CDK5 oligo fluorescence polarization; normalised: neutral wells 0, positive control 100. activation, % at 24.9 µM. 2,400 tested, under 10 active. AID 588690;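 active = highest replicate activation at or above 34% and every replicate reaching that threshold; inconclusive = meets only one of the two criteria; inactive = meets neither criterion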;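 also: higher polarization means more probe DNA bound by delta FosB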
* = called active by the depositor; ? = inconclusive; . = no result given.

SMILES	CAL PDZ FP-1	SR-BI DiI-HDL act	dFosB act-1	SR-BI HDL uptake	CAL PDZ FP-2	dFosB act-2
O=C(Nc1cc2c3c(c1)CC(=O)N3CCC2)C1CCCCC1	-1	-40	-10	40	-4	.
Cc1ccc(C(=O)OCC(=O)Nc2cccc(Cl)c2C)c(O)c1	-3	.	20*	.	-3	0
Cc1cc(Cl)ccc1NNC(N)=S	0	-19	-1	19	.	.
N#C/C(=C\c1ccc[nH]1)C(=O)Nc1ccccc1Cl	0	5	66*	-5	-2	3
Cc1ccc(CN2CC(C(=O)N(Cc3nnc(-c4ccccc4Cl)o3)C3CC3)CC2=O)cc1 (stereo not drawn)	-1	-12	-8	12	-2	.
O=C(CCn1c(=O)oc2ccccc21)Nc1cccc(Br)c1	-3	18	-4	-18	-4	.
COC(=O)C1=C(O)/C(=C\c2ccc(OCC(=O)Nc3ccc(OC)cc3)cc2)N=C1C	-1	5	-1	-5	1	.
Cc1ccc(C(=O)CCC(=O)N2CCN(c3ccc(F)cc3)CC2)cc1	-1	5	3	-5	-1	.
C=C(C)[C@@H]1CC=C(CN2CCN(Cc3ccccc3)CC2)CC1	-1	-9	-5	9	-4	.
COc1ccc(Br)cc1CNC(=O)C1CCN(c2nnc(N3CCCC3=O)s2)CC1	-1	-32	43*	32	4	2
O=C(NCc1ccccc1)c1ccc2ccccc2n1	-1	.	-5	.	.	.
COc1cc(NC(=O)C/C(C)=N/NC(=O)C2CCCCC2)c(OC)cc1Cl	-2	-3	-13	3	-3	.
NC(=O)c1ccc(NC(=O)COC(=O)c2ccc3c(c2)OCO3)cc1	0	3	24*	-3	5	-2
CCCCNC(=O)CCc1c(C)nc2nc(-c3cc(OC)cc(OC)c3)nn2c1C	-2	2	2	-2	-22	.
CCc1ccc2nc3nc(C)cc(C)c3c(N)c2c1	-10	21	?	-21	-7	.
O=C(CNC(=O)c1cc(S(=O)(=O)N2CCCCC2)ccc1N1CCOCC1)Nc1ccc(F)c(F)c1	-2	25	54*	-25	-3	0
CCOc1ccc(CCN2C(=S)N([C@@H](CC(C)C)CN3CCCC3CN3C(=S)NC[C@@H]3Cc3ccc(O)cc3)C[C@@H]2CC(C)C)cc1 (stereo partly drawn)	0	18	26*	-18	-3	5
OC(CNCCc1ccccc1)COc1ccc(OCC(O)CNCCc2ccccc2)cc1 (stereo not drawn)	0	31	19*	-31	-3	-4
CCSc1ccccc1C(=O)N1CCC2(CC1)CC(=O)c1ccccc1O2	-3	23	-4	-23	-4	.
COc1cc(OC)cc(C(=O)NC(=S)Nc2ccc3[nH]c(=O)[nH]c3c2)c1	0	.	24*	.	-2	-1
O=C(NNC(=O)c1sc2ccccc2c1Cl)Nc1ccc(Cl)cc1	0	-6	19*	6	-4	1
CCN(CC)CCn1c2ccccc2c2cnc(N)c(C#N)c21	0	-21	62*	21	-1	-1
CN1CCN(S(=O)(=O)c2cccc3nsnc23)CC1	-2	.	6	.	.	.
CCOc1ccc(-n2c(=O)c3sccc3n(Cc3ccc(C)cc3)c2=O)cc1	-1	.	26*	.	-1	5
CCN(C(=O)COC(=O)CCc1ccc(OC)cc1)c1c(N)n(Cc2ccccc2)c(=O)[nH]c1=O	-1	-2	42*	2	44*	1
Cc1cccc(NC(=O)CN2C(=O)N/C(=C/c3ccc(C)s3)C2=O)c1	-2	7	31*	-7	-1	0
